This is an account of results in ChEMBL document CHEMBL4138318, “Discovery of 5-Cyano-6-phenylpyrimidin Derivatives Containing an Acylurea Moiety as Orally Bioavailable Reversal Agents against P-Glycoprotein-Mediated Mutidrug Resistance” (J Med Chem, 2018).

A short description of series [1]: Cytotoxicity against human SW620 cells assessed as survival at 2 uM after 72 hrs by MTT assay relative to control. Particulars: read-out: Survival. The class given is cell-based, SW-620.
Series [2] can be described thus: Cytotoxicity against human SW620/AD300 cells assessed as survival at 2 uM after 72 hrs by MTT assay relative to control. The class given is cell-based. The conditions noted are these: read-out: Survival. (In general: Tetrazolium dyes change colour on reduction, which living cells bring about.)
Series [3] concerns the target T1, ATP-dependent translocase ABCB1 (Homo sapiens, UniProt P08183). Nature of the series: Inhibition of ABCB1 in human SW620/AD300 cells assessed as potentiation of paclitaxel-induced cytotoxicity after 72 hrs by MTT assay. The class given is cell-based. The procedure, abridged: (§1)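 SW620/AD300 cells (~5×10^3/well) treated with graded paclitaxel with or without modulator (2 µM, or 0.5-2 µM in dose series; 0.1% DMSO solvent control) for 72 h; MTT (5 mg/mL stock) added 4 h, absorbance 490 nm. IC50 as mean ± SD of three independent runs; reversal fold = paclitaxel IC50 without/with modulator.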

In series [4] the target is T1, ATP-dependent translocase ABCB1. Description: Inhibition of ABCB1 in human SW620/AD300 cells assessed as potentiation of paclitaxel-induced cytotoxicity by measuring fold reduction in paclitaxel IC50 at 1 uM after 72 hrs by MTT assay. In kind it is cell-based. The gist of the method:
as §1

Series [5] concerns SW620/AD300. Description: Effect on subcellular localization of ABCB1 in human SW620/AD300 cells at 2 uM after 48 hrs by Hoechst 33258 staining-based immunofluorescence assay. In kind it is functional, cell-based. The gist of the method:
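About 1×10^4 cells on coverslips incubated with compound 48 h, fixed in 4% paraformaldehyde ≥20 min, blocked 2 h in PBS with 5% BSA, anti-ABCB1 primary overnight at 4℃, Alexa Fluor 488 anti-goat secondary 2 h, nuclei stained with Hoechst 33258 20 min; imaged by laser scanning confocal microscopy.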

The target in series [6] is T1, ATP-dependent translocase ABCB1. Nature of the series: Inhibition of ABCB1 in human SW620/AD300 cells assessed as accumulation of rhodamine 123 preincubated for 4 hrs followed by rhodamine 123 addition measured after 30 mins by flow cytometry. The class given is cell-based. Particulars: 0.5 h. For orientation: A flow cytometer gives signals particle by particle.
The subject of series [7] is SW-620. Description: Increase in rhodamine 123 accumulation in human SW620 cells up to 4 uM preincubated for 4 hrs followed by rhodamine 123 addition measured after 30 mins by flow cytometry. In kind it is functional, cell-based.
The target in series [8] is T1, ATP-dependent translocase ABCB1. Description: Inhibition of ABCB1 in human SW620/AD300 cells assessed as decrease in rhodamine 123 efflux preincubated for 4 hrs followed by 30 mins incubation in Rho-123 containing medium and subsequent incubation in Rho-123 free medium up to 120 mins by flow cytometry. In kind it is cell-based. The procedure, abridged:
(§2)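 Cells loaded with rhodamine 123 as in the accumulation assay (4 h compound pre-exposure, 1 µg/mL dye 30 min, 37℃), then kept in dye-free medium with or without reversal agent for 30, 60, 90 or 120 min at 37℃; intracellular fluorescence read by flow cytometry at 488/530 nm. Three independent experiments.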

Series [9] shares this target. Nature of the series: Inhibition of ABCB1 in human SW620/AD300 cells assessed as intracellular accumulation of [3H]-paclitaxel up to 4 uM preincubated for 4 hrs followed by [3H]-paclitaxel addition measured after 2 hrs by liquid scintillation counting method. The class given is cell-based. The gist of the method:
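Cells pre-exposed with or without compound at various concentrations 4 h at 37°C, then 0.1 µM [3H]-paclitaxel added for 2 h in continued presence of treatment; washed three times in cold PBS, lysed, radioactivity counted by liquid scintillation. Mean ± SD of three independent assays.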

Series [10] shares this target. Description: Inhibition of ABCB1 in human SW620/AD300 cells assessed as reduction in [3H]-paclitaxel efflux preincubated for 4 hrs followed by [3H]-paclitaxel addition for 2 hrs measured after 120 mins by liquid scintillation counting method. In kind it is cell-based. The procedure, abridged:
(§3)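 After 2 h loading with 0.1 µM [3H]-paclitaxel (following 4 h compound pre-exposure), SW620 or SW620/AD300 cells moved to label-free medium for a 2 h efflux phase; samples taken at 0, 30, 60 and 120 min and radioactivity counted by liquid scintillation. Three independent assays, mean ± SD.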

In series [11] the test system is SW-620. Description: Inhibition of [3H]-paclitaxel efflux in human SW620 cells up to 4 uM preincubated for 4 hrs followed by [3H]-paclitaxel addition for 2 hrs measured after 120 mins by liquid scintillation counting method. In kind it is functional, cell-based. The procedure, abridged:
as §3

For series [12], the target named is T1, ATP-dependent translocase ABCB1. Nature of the series: Stimulation of human ABCB1 ATPase activity expressed in high-five insect cell membrane vesicles assessed as compound concentration required for 50% stimulation by colorimetric analysis. The conditions noted are these: read-out: Activity. The procedure, abridged:
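Vanadate-sensitive ABCB1 ATPase activity in High Five insect cell membrane vesicles, measured with a commercial ATPase kit under a modified protocol; compound tested across 0-40 µM; maximal fold stimulation and concentration giving 50% stimulation derived.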

For series [13], the target named is Cytochrome P450 3A4 (Homo sapiens, UniProt P08684). Description: Inhibition of recombinant human CYP3A4 in presence of NADPH generating system by fluorescence assay. In kind it is ADME.
Chain of Cytochrome P450 3A4 (P08684 whole entry): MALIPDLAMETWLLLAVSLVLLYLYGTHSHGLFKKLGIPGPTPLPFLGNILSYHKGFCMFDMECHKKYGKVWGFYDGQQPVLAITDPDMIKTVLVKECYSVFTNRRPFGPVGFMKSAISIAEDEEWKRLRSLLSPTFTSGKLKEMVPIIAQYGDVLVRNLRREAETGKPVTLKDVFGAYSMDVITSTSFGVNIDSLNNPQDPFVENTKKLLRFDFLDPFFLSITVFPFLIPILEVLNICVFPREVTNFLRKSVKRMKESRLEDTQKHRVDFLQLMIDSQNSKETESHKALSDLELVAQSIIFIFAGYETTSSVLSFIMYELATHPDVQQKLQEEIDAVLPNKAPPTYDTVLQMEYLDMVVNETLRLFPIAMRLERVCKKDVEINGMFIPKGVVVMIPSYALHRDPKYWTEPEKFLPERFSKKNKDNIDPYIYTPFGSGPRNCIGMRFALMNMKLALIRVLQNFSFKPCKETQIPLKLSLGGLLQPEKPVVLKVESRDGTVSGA
Series [14] has as its target T2, Multidrug resistance-associated protein 1 (Homo sapiens, UniProt P33527). Description: Binding affinity at ABCC1 in human SW620/AD300 cells assessed as thermal stabilization preincubated for 30 mins followed by incubation 40 to 61 degC for 3 mins by CETSA. In kind it is cell-based. Particulars: 0.05 h. The procedure, abridged:
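SW620/AD300 cells lysed by three liquid-nitrogen freeze-thaw cycles; ultracentrifuged supernatant split into compound-treated and solvent-control portions, incubated 30 min at 37℃, aliquoted and heated 3 min at 40, 43, 46, 49, 52, 55, 58 or 61℃; remaining ABCB1 or ABCC1 detected by western blotting.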

Series [15] addresses T1, ATP-dependent translocase ABCB1. Nature of the series: Inhibition of ABCB1 in human KB-C2 cells assessed as potentiation of vincristine-induced cytotoxicity by measuring fold reduction in vincristine IC50 at 1 uM preincubated for 4 hrs followed by vincristine addition measured after 72 hrs by MTT assay. The class given is cell-based.
Series [16] concerns the target T2, Multidrug resistance-associated protein 1. Description: Inhibition of ABCC1 in human KB-CV60 cells assessed as potentiation of vincristine-induced cytotoxicity by measuring fold reduction in vincristine IC50 at 1 uM preincubated for 4 hrs followed by vincristine addition measured after 72 hrs by MTT assay. The class given is cell-based. The procedure, abridged:
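KB-CV60 and HEK293/ABCC1 cells (transfected line kept in 2 mg/mL G418) given graded vincristine with or without modulator for 72 h; MK571 25 µM reference; viability by MTT read at 490 nm. IC50 from three independent repeats, mean ± SD; reversal fold = vincristine IC50 ratio without/with modulator.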

The subject of series [17] is SW620/AD300. Nature of the series: Antitumor activity against ABCB1 overexpressing human SW620/AD300 cells xenografted in BALB/c nude mouse assessed as reduction in tumor volume at 20 mg/kg/day, po measured after 21 days. The class given is functional, organism-based. The procedure, abridged: (§4)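 Female BALB/c nude mice (18-20 g, 5-6 weeks) bearing SW620/AD300 xenografts; grouping once tumours reached 100 mm3: saline vehicle […] ip, paclitaxel 5 mg/kg every 3 days ip, test agent 20 mg/kg/day orally, or the combination. Body weight and tumour volume recorded every 2 days over 21 days; tumours excised and weighed at end.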

Series [18] concerns SW620/AD300. Nature of the series: Antitumor activity against ABCB1 overexpressing human SW620/AD300 cells xenografted in BALB/c nude mouse assessed as reduction in tumor volume at 20 mg/kg/day, po cotreated with 5 mg/kg, ip paclitaxel measured after 21 days. The class given is functional, organism-based. The gist of the method:
as §4
On the technique in general: In xenograft studies the graft and the host belong to different species.

Series [19] has as its system SW-620. Description: Inhibition of rhodamine 123 efflux in human SW620 cells up to 4 uM preincubated for 4 hrs followed by 30 mins incubation in Rho-123 containing medium and subsequent incubation in Rho-123 free medium up to 120 mins by flow cytometry. The class given is functional, cell-based. The procedure, abridged:
as §2

A word on the IC50: it is the concentration that inhibits the measured activity by half.

Molecules are shown by their SMILES. Activity calls are given as the source filed them. No cut-off for these calls is given here.

T1 sequence (P08183 whole entry): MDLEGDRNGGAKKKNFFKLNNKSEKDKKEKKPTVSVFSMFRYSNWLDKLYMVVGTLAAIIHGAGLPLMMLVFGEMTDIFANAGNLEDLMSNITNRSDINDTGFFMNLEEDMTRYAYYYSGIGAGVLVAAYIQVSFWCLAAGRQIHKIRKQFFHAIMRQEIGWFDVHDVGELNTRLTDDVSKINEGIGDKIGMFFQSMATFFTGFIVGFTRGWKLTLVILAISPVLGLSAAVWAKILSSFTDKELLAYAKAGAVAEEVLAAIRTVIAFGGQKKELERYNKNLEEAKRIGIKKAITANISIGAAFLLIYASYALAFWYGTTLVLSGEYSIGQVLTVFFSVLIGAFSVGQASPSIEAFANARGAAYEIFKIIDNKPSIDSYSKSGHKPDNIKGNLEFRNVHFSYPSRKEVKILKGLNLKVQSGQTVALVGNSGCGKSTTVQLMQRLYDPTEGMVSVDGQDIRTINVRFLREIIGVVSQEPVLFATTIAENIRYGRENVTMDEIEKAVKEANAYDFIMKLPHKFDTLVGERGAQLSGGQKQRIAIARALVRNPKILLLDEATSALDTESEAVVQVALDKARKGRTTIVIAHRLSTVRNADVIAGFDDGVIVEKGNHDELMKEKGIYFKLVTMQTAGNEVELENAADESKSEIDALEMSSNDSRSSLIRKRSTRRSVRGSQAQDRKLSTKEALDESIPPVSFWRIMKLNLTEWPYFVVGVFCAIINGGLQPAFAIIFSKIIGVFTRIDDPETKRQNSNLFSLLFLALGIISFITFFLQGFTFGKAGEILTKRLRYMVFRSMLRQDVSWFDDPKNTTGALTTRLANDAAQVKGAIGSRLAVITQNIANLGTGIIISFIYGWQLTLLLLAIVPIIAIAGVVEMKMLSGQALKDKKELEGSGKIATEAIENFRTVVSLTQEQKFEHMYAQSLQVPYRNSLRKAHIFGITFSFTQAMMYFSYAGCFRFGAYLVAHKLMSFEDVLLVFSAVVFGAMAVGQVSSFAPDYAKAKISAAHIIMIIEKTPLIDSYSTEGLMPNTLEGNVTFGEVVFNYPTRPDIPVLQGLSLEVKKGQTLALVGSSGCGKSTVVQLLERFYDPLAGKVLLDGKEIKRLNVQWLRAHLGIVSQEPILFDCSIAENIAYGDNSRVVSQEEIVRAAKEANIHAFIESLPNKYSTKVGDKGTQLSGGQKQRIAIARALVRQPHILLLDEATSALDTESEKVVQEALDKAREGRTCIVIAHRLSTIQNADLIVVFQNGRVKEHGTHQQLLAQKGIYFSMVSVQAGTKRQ
T2 sequence (P33527 whole entry): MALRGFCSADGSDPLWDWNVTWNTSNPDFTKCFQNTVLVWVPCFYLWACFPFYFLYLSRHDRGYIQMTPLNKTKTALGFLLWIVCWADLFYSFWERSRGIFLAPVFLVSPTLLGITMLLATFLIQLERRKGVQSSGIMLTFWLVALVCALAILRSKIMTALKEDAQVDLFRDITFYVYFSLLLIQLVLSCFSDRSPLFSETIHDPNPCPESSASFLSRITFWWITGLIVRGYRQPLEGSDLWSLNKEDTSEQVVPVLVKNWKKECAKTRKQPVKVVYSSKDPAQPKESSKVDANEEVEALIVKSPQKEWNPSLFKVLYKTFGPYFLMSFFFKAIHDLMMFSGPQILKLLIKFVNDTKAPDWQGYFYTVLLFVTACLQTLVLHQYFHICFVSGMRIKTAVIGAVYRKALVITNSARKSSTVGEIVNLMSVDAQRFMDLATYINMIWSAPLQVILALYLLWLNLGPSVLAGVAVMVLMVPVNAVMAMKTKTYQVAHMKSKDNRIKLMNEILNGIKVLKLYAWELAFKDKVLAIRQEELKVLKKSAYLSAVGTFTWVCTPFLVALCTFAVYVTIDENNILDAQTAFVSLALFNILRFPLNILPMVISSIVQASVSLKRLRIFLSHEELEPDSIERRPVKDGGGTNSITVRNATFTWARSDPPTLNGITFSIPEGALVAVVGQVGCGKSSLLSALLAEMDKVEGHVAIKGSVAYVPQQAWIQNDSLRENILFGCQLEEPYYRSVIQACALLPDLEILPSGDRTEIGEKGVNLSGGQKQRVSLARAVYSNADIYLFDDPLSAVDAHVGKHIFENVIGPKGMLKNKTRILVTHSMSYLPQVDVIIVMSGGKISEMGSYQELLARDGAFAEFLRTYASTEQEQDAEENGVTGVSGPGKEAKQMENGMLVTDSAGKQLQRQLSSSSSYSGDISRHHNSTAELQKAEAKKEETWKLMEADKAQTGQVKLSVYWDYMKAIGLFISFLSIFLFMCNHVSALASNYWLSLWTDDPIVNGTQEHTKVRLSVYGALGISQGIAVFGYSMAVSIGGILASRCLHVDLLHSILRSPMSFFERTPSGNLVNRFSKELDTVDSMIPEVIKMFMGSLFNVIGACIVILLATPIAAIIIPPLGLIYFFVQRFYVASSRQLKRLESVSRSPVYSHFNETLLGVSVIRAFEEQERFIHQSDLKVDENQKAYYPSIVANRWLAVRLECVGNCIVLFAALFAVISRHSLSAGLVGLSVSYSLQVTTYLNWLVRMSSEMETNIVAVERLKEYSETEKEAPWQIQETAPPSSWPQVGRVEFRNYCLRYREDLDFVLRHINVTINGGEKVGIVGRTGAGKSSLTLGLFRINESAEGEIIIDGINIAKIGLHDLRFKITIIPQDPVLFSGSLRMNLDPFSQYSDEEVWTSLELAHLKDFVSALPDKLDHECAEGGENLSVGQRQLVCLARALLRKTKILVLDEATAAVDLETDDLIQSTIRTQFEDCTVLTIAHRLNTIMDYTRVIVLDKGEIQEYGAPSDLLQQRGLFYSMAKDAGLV

With `COc1cc(-c2nc(SCC(=O)NC(=O)Nc3ccccn3)nc(Nc3cccc(Cl)c3)c2C#N)cc(OC)c1OC`, the viability at 72 h, 2 µM in series [1] and in [2] was > 90% in each case. In addition, the “inhibition (INH)” value was “Dose-dependent effect” in series [3]; “Dose-dependent effect” in series [6]; “Dose-dependent effect” in series [8]; “Active” in [9]; “Dose-dependent effect” in [10]. Also, the “fold change (FC)” value in [4] is recorded as 135.03; in series [15] it was 3.85; in [16], 1.13. Further, the result in series [5], in [7] and in series [17] was inactive. Moreover, the inhibition entry in series [11] and in series [19] was “inactive” in each case. Also, in series [12], the EC50 was 970 nM. Also, the IC50 in series [13] was 17.2 µM. Also, in series [14], the Activity entry is given as “Not Active”. Besides, the outcome in [18] was Active.
